Data as given in the M2OR odorant receptor database.

Key:
Settings in all cases: stereoisomer not certain
OR6C3 (Homo sapiens) = OR6C3 (Homo sapiens) (UniProt Q9NZP0)
Procedure, shortened: (§1)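 Each entry records the cell line, G-protein, co-transfected protein and tags used. Methods varied with the source, often transient luciferase assays in mammalian cell lines. A receptor–molecule pair is called responsive (active) if the original authors judged its signal statistically different from baseline and non-responsive (inactive) otherwise.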

OR6C4 (Homo sapiens) = OR6C4 (Homo sapiens) (UniProt Q8NGE1)
OR6C4 (Homo sapiens), sequence (Q8NGE1 whole entry): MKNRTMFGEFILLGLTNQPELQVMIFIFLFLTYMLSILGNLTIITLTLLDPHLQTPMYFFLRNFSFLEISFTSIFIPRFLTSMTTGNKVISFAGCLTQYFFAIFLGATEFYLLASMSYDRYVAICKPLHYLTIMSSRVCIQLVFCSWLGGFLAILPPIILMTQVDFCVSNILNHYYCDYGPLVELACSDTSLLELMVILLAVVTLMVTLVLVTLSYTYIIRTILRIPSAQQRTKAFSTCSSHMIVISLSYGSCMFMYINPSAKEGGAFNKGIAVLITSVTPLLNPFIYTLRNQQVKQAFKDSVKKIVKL
Procedure, shortened: as §1

OR6C6 (Homo sapiens) = OR6C6 (Homo sapiens) (UniProt A6NF89)
OR6C6 (Homo sapiens), sequence (A6NF89 whole entry): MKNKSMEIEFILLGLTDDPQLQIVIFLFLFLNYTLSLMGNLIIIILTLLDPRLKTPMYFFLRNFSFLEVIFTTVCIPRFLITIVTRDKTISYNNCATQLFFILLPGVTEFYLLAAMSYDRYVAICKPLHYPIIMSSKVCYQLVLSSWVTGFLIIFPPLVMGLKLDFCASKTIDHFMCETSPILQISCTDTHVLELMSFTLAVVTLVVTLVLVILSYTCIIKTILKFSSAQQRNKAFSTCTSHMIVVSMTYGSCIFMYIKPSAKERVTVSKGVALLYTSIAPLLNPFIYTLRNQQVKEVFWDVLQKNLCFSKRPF
Procedure, shortened: as §1

OR6C65 (Homo sapiens) = OR6C65 (Homo sapiens) (UniProt A6NJZ3)
OR6C65 (Homo sapiens), sequence (A6NJZ3 whole entry): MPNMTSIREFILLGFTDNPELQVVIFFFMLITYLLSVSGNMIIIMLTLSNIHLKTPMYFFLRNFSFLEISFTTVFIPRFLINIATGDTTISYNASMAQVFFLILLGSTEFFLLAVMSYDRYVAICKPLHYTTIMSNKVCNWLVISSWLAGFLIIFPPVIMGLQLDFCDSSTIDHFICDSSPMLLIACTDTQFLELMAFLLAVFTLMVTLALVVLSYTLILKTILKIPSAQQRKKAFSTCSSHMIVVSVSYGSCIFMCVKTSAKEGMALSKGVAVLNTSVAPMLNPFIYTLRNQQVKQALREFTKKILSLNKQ
Procedure, shortened: as §1

OR6C68 (Homo sapiens) = OR6C68 (Homo sapiens) (UniProt A6NDL8)
OR6C68 (Homo sapiens), sequence (A6NDL8 whole entry): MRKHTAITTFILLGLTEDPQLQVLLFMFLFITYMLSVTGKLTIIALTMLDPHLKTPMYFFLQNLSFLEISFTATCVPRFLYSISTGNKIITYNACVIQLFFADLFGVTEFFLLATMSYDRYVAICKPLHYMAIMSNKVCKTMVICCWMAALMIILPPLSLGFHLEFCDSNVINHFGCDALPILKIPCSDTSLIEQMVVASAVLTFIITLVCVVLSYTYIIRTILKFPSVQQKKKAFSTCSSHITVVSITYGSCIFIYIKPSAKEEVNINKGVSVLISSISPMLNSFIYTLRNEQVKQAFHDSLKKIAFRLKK
Procedure, shortened: as §1

OR6C70 (Homo sapiens) = OR6C70 (Homo sapiens) (UniProt A6NIJ9)
OR6C70 (Homo sapiens), sequence (A6NIJ9 whole entry): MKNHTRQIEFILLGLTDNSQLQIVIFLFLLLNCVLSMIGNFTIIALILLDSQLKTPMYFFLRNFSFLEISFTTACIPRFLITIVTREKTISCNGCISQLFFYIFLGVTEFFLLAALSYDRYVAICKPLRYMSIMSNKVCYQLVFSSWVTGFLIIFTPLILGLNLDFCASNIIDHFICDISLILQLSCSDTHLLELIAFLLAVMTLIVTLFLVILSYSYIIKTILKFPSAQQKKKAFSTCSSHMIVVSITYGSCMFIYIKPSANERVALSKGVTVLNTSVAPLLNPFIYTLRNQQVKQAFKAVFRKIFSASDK
Procedure, shortened: as §1

OR6C74 (Homo sapiens) = OR6C74 (Homo sapiens) (UniProt A6NCV1)
OR6C74 (Homo sapiens), sequence (A6NCV1 whole entry): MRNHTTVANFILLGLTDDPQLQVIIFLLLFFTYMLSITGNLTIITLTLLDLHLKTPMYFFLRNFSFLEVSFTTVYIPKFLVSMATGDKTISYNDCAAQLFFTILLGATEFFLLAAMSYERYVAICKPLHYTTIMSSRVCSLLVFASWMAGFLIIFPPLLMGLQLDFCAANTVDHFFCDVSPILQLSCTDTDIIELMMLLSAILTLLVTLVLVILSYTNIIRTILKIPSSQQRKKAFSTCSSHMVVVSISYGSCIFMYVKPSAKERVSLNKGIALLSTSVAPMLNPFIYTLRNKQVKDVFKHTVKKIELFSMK
Procedure, shortened: as §1

OR6C75 (Homo sapiens) = OR6C75 (Homo sapiens) (UniProt A6NL08)
OR6C75 (Homo sapiens), sequence (A6NL08 whole entry): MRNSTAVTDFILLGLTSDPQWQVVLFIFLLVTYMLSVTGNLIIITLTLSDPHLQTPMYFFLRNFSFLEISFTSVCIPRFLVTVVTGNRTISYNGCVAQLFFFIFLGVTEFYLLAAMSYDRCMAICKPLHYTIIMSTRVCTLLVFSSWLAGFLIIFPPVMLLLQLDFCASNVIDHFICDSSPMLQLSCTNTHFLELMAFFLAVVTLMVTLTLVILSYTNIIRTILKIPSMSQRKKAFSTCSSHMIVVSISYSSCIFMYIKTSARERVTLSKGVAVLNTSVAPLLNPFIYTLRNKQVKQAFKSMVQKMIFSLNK
Procedure, shortened: as §1

OR6C4 = test system: OR6C4
OR6C4, sequence (as listed by the source): as the sequence (Q8NGE1 whole entry) above, with I37V counted along it
Procedure, shortened: as §1

OR6C6 M6I = test system: OR6C6 M6I
OR6C6 M6I, sequence (as listed by the source): as the sequence (A6NF89 whole entry) above, with M6I counted along it
Procedure, shortened: as §1

Measured: odorant receptor agonist call

OR6C3 (Homo sapiens), sequence (Q9NZP0 whole entry): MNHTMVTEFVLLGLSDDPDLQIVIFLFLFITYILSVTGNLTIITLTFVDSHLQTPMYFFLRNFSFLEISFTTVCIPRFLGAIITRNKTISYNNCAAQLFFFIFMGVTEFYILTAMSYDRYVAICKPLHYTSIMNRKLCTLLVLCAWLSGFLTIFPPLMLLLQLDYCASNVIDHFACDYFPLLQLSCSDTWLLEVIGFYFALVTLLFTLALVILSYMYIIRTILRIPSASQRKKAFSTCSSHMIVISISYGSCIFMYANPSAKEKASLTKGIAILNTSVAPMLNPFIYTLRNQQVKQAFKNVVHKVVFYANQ

Cc1c([N+](=O)[O-])c(C)c([N+](=O)[O-])c(C(C)(C)C)c1[N+](=O)[O-]
inactive: OR6C3 (Homo sapiens) | OR6C4 (Homo sapiens) | OR6C6 (Homo sapiens) | OR6C65 (Homo sapiens) | OR6C68 (Homo sapiens) | OR6C70 (Homo sapiens) | OR6C74 (Homo sapiens) | OR6C75 (Homo sapiens)

C=CCOC(=O)Cc1ccccc1
inactive: OR6C3 (Homo sapiens) | OR6C4 (Homo sapiens) | OR6C4 | OR6C6 (Homo sapiens) | OR6C6 M6I | OR6C65 (Homo sapiens) | OR6C68 (Homo sapiens) | OR6C70 (Homo sapiens) | OR6C74 (Homo sapiens) | OR6C75 (Homo sapiens)
